Activity calls are given as the source filed them. The rule behind the calls is not given here.
Tests used:
Jurkat [1] = experiment: Induction of store-operated calcium entry in human Jurkat cells assessed as induction of store-operated calcium entry by measuring increase in AUC of calcium entry at 3 to 100 uM preincubated for 30 mins followed by tBhQ-mediated Ca2+ depletion and Ca2+ re-addition to extracellular solution measured for 600 secs by Fluo-4 AM-based fluorometric assay relative to control; format: cell-based
[2] = target: T1, Short transient receptor potential channel 1 & 3/Stromal interaction molecule 1/Calcium release-activated calcium channel protein 1 (Homo sapiens) (UniProt Q96D31+Q13507+Q13586+P48995); experiment: Modulation of TRPC1/TRPC3/STIM1/Orai1 in HEK cells assessed as induction of store-operated calcium entry by measuring increase in peak amplitude at 3 to 100 uM preincubated for 30 mins followed by tBhQ-mediated Ca2+ depletion and Ca2+ re-addition to extracellular solution measured for 600 secs by Fluo-4 AM-based fluorometric assay relative to control; format: cell-based
[3] = system: voltage-gated calcium channel (Mus musculus); experiment: Antagonist activity at voltage-gated calcium channels in C57/BL6 mouse cerebellar granule cells assessed as inhibition of KCl-induced voltage dependent calcium entry at 10 uM by fura-2-based assay
[4] = target: T1, Short transient receptor potential channel 1 & 3/Stromal interaction molecule 1/Calcium release-activated calcium channel protein 1 (Homo sapiens); experiment: Modulation of TRPC1/TRPC3/STIM1/Orai1 in HEK cells assessed as induction of store-operated calcium entry by measuring residual activity at 10 uM preincubated for 30 mins followed by tBhQ-mediated Ca2+ depletion and Ca2+ re-addition to extracellular solution measured for 600 secs by Fluo-4 AM-based fluorometric assay relative to control; format: cell-based
[5] = target: Transient receptor potential cation channel subfamily V member 1 (Homo sapiens) (UniProt Q8NER1); experiment: Antagonist activity at TRPV1 (unknown origin) expressed in HEK cells assessed as inhibition of capsaicin-induced calcium increase at 10 uM by fura-2-based assay; format: cell-based
Outline: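 TRPV1-overexpressing Hek cells; calcium rise evoked by capsaicin (100 nM), test compounds at 10 μM; peak amplitude read out; mean ± SEM of 600 cells from 30 plates on four separate experimental days.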

[6] = target: T1, Short transient receptor potential channel 1 & 3/Stromal interaction molecule 1/Calcium release-activated calcium channel protein 1 (Homo sapiens); experiment: Modulation of TRPC1/TRPC3/STIM1/Orai1 in HEK cells assessed as induction of store-operated calcium entry at 10 uM preincubated for 30 mins followed by tBhQ-mediated Ca2+ depletion and Ca2+ re-addition to extracellular solution measured for 800 secs by Fluo-4 AM-based fluorometric assay relative to control; format: cell-based
Homo sapiens = species on record: Homo sapiens; experiment: Modulation of Orai1/STIM1 (unknown origin) expressed in HEK cells assessed as potentiation of store-operated calcium currents by measuring reduction in time constant of channel activation in presence of 20 mM BAPTA and 150 nM Ca2+ containing internal solution by patch clamp assay relative to control; format: cell-based
Jurkat [7] = experiment: Induction of store-operated calcium entry in human Jurkat cells assessed as induction of store-operated calcium entry by measuring residual activity at 10 uM preincubated for 30 mins followed by tBhQ-mediated Ca2+ depletion and Ca2+ re-addition to extracellular solution measured for 600 secs by Fluo-4 AM-based fluorometric assay relative to control; format: cell-based
[8] = target: T2, ORAI1/STIM1 (Homo sapiens) (UniProt Q96D31+Q13586); experiment: Modulation of Orai1/STIM1 (unknown origin) expressed in HEK cells assessed as potentiation of store-operated calcium currents in presence of 20 mM BAPTA and 150 nM Ca2+ containing internal solution by patch clamp assay relative to control; format: cell-based
[9] = target: T1, Short transient receptor potential channel 1 & 3/Stromal interaction molecule 1/Calcium release-activated calcium channel protein 1 (Homo sapiens); experiment: Modulation of TRPC1/TRPC3/STIM1/Orai1 in HEK cells assessed as induction of store-operated calcium entry by measuring increase in slope at 3 to 100 uM preincubated for 30 mins followed by tBhQ-mediated Ca2+ depletion and Ca2+ re-addition to extracellular solution measured for 600 secs by Fluo-4 AM-based fluorometric assay relative to control; format: cell-based
Jurkat [10] = experiment: Induction of store-operated calcium entry in human Jurkat cells assessed as induction of store-operated calcium entry at 10 uM preincubated for 30 mins followed by tBhQ-mediated Ca2+ depletion and Ca2+ re-addition to extracellular solution measured for 800 secs by Fluo-4 AM-based fluorometric assay relative to control; format: cell-based
[11] = target: T3, Stromal interaction molecule 1 & 2/Calcium release-activated calcium channel protein 1 (Mus musculus) (UniProt Q8BWG9+P70302+P83093); experiment: Modulation of STIM1/STIM2/Orai1 in mouse BV2 cells assessed as induction of store-operated calcium entry at 10 uM preincubated for 30 mins followed by tBhQ-mediated Ca2+ depletion and Ca2+ re-addition to extracellular solution measured for 800 secs by Fluo-4 AM-based fluorometric assay relative to control; format: cell-based
Outline: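 Microplate Fluo-4 assay in mouse microglial BV-2 cells. Stores emptied with tBhQ (50 μM) in presence of compound (10 μM); extracellular Ca2+ re-added after 600 s and intracellular Ca2+ read fluorimetrically; SOCE expressed versus control.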

Jurkat [12] = experiment: Induction of store-operated calcium entry in human Jurkat cells assessed as induction of store-operated calcium entry by measuring increase in peak amplitude at 3 to 100 uM preincubated for 30 mins followed by tBhQ-mediated Ca2+ depletion and Ca2+ re-addition to extracellular solution measured for 600 secs by Fluo-4 AM-based fluorometric assay relative to control; format: cell-based
[13] = target: T2, ORAI1/STIM1 (Homo sapiens); experiment: Modulation of Orai1/STIM1 (unknown origin) expressed in HEK cells assessed as potentiation of store-operated calcium currents in presence of 20 mM BAPTA by patch clamp assay relative to control; format: cell-based
Outline: (§1)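 Whole-cell ISOC recorded in Hek cells stably overexpressing Orai1 and transiently expressing STIM1; internal solution strongly buffered with 20 mM BAPTA; compound at 10 μM versus untreated control.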

[14] = target: T3, Stromal interaction molecule 1 & 2/Calcium release-activated calcium channel protein 1 (Mus musculus); experiment: Modulation of STIM1/STIM2/Orai1 in mouse BV2 cells assessed as induction of store-operated calcium entry by measuring residual activity at 10 uM preincubated for 30 mins followed by tBhQ-mediated Ca2+ depletion and Ca2+ re-addition to extracellular solution measured for 600 secs by Fluo-4 AM-based fluorometric assay relative to control; format: cell-based
[15] = system: voltage-gated calcium channel (Mus musculus); experiment: Antagonist activity at voltage-gated calcium channels in C57/BL6 mouse cerebellar granule cells assessed as inhibition of KCl-induced voltage dependent calcium entry at 10 uM by fura-2-based assay; remark: listed apart in the source
[16] = target: T3, Stromal interaction molecule 1 & 2/Calcium release-activated calcium channel protein 1 (Mus musculus); experiment: Modulation of STIM1/STIM2/Orai1 in mouse BV2 cells assessed as induction of store-operated calcium entry by measuring increase in peak amplitude at 3 to 100 uM preincubated for 30 mins followed by tBhQ-mediated Ca2+ depletion and Ca2+ re-addition to extracellular solution measured for 600 secs by Fluo-4 AM-based fluorometric assay relative to control; format: cell-based
[17] = target: Transient receptor potential cation channel subfamily M member 8 (Homo sapiens) (UniProt Q7Z2W7); experiment: Antagonist activity at TRPM8 (unknown origin) expressed in HEK cells assessed as inhibition of menthol -mediated calcium increase at 10 uM by fura-2-based assay; format: cell-based
Outline: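 TRPM8-overexpressing Hek cells; calcium rise evoked by menthol (100 μM), test compounds at 10 μM; peak amplitude read out; mean ± SEM of 600 cells from 30 plates on four separate experimental days.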

[18] = target: T3, Stromal interaction molecule 1 & 2/Calcium release-activated calcium channel protein 1 (Mus musculus); experiment: Modulation of STIM1/STIM2/Orai1 in mouse BV2 cells assessed as induction of store-operated calcium entry by measuring increase in slope at 3 to 100 uM preincubated for 30 mins followed by tBhQ-mediated Ca2+ depletion and Ca2+ re-addition to extracellular solution measured for 600 secs by Fluo-4 AM-based fluorometric assay relative to control; format: cell-based
Jurkat [19] = experiment: Induction of store-operated calcium entry in human Jurkat cells assessed as induction of store-operated calcium entry by measuring increase in slope at 3 to 100 uM preincubated for 30 mins followed by tBhQ-mediated Ca2+ depletion and Ca2+ re-addition to extracellular solution measured for 600 secs by Fluo-4 AM-based fluorometric assay relative to control; format: cell-based
[20] = target: T1, Short transient receptor potential channel 1 & 3/Stromal interaction molecule 1/Calcium release-activated calcium channel protein 1 (Homo sapiens); experiment: Modulation of TRPC1/TRPC3/STIM1/Orai1 in HEK cells assessed as induction of store-operated calcium entry by measuring increase in AUC of calcium entry at 3 to 100 uM preincubated for 30 mins followed by tBhQ-mediated Ca2+ depletion and Ca2+ re-addition to extracellular solution measured for 600 secs by Fluo-4 AM-based fluorometric assay relative to control; format: cell-based
[21] = target: T3, Stromal interaction molecule 1 & 2/Calcium release-activated calcium channel protein 1 (Mus musculus); experiment: Modulation of STIM1/STIM2/Orai1 in mouse BV2 cells assessed as induction of store-operated calcium entry by measuring increase in AUC of calcium entry at 3 to 100 uM preincubated for 30 mins followed by tBhQ-mediated Ca2+ depletion and Ca2+ re-addition to extracellular solution measured for 600 secs by Fluo-4 AM-based fluorometric assay relative to control; format: cell-based
[22] = Cytotoxicity against HEK cells assessed as cell viability at 10 uM by MTT assay relative to control; format: cell-based; conditions: human, read-out: Activity
Outline: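 Hek cells treated 24 h with compound at 10 μM; viability determined by MTT assay.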

[23] = target: T3, Stromal interaction molecule 1 & 2/Calcium release-activated calcium channel protein 1 (Mus musculus); experiment: Modulation of STIM1/STIM2/Orai1 in mouse BV2 cells assessed as induction of store-operated calcium entry by measuring residual activity at 100 uM preincubated for 30 mins followed by tBhQ-mediated Ca2+ depletion and Ca2+ re-addition to extracellular solution measured for 600 secs by Fluo-4 AM-based fluorometric assay relative to control; format: cell-based
[24] = Induction of store-operated calcium entry in human Jurkat cells assessed as induction of store-operated calcium entry by measuring residual activity preincubated for 30 mins followed by tBhQ-mediated Ca2+ depletion and Ca2+ re-addition to extracellular solution measured for 600 secs by Fluo-4 AM-based fluorometric assay relative to control; format: cell-based
[25] = target: T2, ORAI1/STIM1 (Homo sapiens); experiment: Inhibition of Orai1/STIM1 (unknown origin) expressed in HEK cells assessed as reduction in store-operated calcium currents at 10 uM by patch clamp assay relative to control; format: cell-based; outline: as §1
[26] = Drug metabolism in CD1 mouse liver microsomes assessed as 1-(4-(4-(3-Carboxyphenyl)-1H-1,2,3-triazol-1-yl)phenyl)-5-(trifluoromethyl)-1H-pyrazole-4-carboxylic Acid metabolite formation at 50 uM after 60 mins by mass spectroscopic analysis; format: ADME, microsome
Jurkat [27] = experiment: Induction of store-operated calcium entry in human Jurkat cells assessed as induction of store-operated calcium entry by measuring residual activity at 100 uM preincubated for 30 mins followed by tBhQ-mediated Ca2+ depletion and Ca2+ re-addition to extracellular solution measured for 600 secs by Fluo-4 AM-based fluorometric assay relative to control; format: cell-based
[28] = target: Stromal interaction molecule 1 & 2/Calcium release-activated calcium channel protein 1 (Homo sapiens, UniProt Q13586+Q96D31+Q9P246); experiment: Inhibition of STIM1/STIM2/Orai1 (unknown origin) expressed in mouse BV2 cells assessed as induction of store-operated calcium entry by measuring residual activity preincubated for 30 mins followed by tBhQ, mediated Ca2+ depletion and re-addition measured for 600 secs by Fluo-4 AM-based fluorometric assay; format: cell-based
[29] = target: T1, Short transient receptor potential channel 1 & 3/Stromal interaction molecule 1/Calcium release-activated calcium channel protein 1 (Homo sapiens); experiment: Modulation of TRPC1/TRPC3/STIM1/Orai1 in HEK cells assessed as induction of store-operated calcium entry by measuring residual activity at 100 uM preincubated for 30 mins followed by tBhQ-mediated Ca2+ depletion and Ca2+ re-addition to extracellular solution measured for 600 secs by Fluo-4 AM-based fluorometric assay relative to control; format: cell-based
[30] = Metabolic stability in CD1 mouse plasma assessed as residual compound level at 50 uM after 30 mins by LC-UV analysis; format: ADME, cell-free; conditions: read-out: Stability
Outline: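 Compounds incubated in mouse plasma for 30 min; percentage of residual substrate determined.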

[31] = target: Short transient receptor potential channel 1 & 3/Stromal interaction molecule 1/Calcium release-activated calcium channel protein 1 (Homo sapiens, UniProt P48995+Q13507+Q13586+Q96D31); experiment: Modulation of TRPC1/TRPC3/STIM1/Orai1 in HEK cells assessed as induction of store-operated calcium entry by measuring residual activity preincubated for 30 mins followed by tBhQ-mediated Ca2+ depletion and Ca2+ re-addition to extracellular solution measured for 600 secs by Fluo-4 AM-based fluorometric assay relative to control; format: cell-based

T2 sequence (Q13586 23-685 partner limits assumed): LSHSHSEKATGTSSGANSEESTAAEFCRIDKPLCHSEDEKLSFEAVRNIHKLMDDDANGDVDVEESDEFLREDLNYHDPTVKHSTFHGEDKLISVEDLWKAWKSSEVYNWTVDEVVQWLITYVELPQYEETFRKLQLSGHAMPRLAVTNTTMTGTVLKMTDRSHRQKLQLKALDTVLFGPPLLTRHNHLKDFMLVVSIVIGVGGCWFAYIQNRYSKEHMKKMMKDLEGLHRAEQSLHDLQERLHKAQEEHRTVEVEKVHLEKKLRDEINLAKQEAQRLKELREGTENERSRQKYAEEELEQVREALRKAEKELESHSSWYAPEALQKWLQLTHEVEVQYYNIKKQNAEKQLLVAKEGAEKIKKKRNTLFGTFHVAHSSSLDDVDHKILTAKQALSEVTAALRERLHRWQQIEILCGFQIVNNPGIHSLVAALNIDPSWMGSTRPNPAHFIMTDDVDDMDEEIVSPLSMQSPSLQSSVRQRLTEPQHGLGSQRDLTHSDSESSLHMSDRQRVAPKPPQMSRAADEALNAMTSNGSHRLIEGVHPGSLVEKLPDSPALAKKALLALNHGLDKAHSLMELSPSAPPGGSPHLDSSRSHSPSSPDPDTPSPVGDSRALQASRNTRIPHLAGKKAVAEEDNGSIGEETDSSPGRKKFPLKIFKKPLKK
T2 sequence (Q96D31 whole entry): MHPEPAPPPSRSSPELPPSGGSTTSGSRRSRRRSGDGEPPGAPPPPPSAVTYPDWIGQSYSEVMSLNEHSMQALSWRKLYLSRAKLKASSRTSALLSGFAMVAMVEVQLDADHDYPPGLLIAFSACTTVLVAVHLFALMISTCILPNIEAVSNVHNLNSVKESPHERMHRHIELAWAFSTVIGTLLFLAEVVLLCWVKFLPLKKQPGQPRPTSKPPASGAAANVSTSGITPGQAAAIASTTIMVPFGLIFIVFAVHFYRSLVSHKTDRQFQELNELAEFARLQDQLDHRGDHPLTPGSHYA
T1 sequence (P48995 whole entry partner): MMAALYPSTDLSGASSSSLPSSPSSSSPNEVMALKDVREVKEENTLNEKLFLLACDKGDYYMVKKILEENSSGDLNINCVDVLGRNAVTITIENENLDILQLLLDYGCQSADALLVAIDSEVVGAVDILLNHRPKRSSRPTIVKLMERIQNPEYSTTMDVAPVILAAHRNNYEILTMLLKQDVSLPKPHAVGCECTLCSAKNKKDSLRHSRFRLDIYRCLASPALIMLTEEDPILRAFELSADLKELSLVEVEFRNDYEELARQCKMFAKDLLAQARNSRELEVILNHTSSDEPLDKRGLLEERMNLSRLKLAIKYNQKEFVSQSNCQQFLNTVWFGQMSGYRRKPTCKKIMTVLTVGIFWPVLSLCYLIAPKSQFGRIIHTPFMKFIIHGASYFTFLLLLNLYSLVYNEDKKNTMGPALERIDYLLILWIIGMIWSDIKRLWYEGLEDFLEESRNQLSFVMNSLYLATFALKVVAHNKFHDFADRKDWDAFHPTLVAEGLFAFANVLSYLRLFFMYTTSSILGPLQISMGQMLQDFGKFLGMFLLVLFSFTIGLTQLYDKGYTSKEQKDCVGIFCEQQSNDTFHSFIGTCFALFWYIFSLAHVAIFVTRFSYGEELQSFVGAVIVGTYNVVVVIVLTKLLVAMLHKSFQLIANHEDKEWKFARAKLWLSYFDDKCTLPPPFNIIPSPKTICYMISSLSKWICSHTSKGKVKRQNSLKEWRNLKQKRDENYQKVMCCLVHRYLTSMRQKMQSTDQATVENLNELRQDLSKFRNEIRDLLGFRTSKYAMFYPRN
T1 sequence (Q13507 whole entry partner): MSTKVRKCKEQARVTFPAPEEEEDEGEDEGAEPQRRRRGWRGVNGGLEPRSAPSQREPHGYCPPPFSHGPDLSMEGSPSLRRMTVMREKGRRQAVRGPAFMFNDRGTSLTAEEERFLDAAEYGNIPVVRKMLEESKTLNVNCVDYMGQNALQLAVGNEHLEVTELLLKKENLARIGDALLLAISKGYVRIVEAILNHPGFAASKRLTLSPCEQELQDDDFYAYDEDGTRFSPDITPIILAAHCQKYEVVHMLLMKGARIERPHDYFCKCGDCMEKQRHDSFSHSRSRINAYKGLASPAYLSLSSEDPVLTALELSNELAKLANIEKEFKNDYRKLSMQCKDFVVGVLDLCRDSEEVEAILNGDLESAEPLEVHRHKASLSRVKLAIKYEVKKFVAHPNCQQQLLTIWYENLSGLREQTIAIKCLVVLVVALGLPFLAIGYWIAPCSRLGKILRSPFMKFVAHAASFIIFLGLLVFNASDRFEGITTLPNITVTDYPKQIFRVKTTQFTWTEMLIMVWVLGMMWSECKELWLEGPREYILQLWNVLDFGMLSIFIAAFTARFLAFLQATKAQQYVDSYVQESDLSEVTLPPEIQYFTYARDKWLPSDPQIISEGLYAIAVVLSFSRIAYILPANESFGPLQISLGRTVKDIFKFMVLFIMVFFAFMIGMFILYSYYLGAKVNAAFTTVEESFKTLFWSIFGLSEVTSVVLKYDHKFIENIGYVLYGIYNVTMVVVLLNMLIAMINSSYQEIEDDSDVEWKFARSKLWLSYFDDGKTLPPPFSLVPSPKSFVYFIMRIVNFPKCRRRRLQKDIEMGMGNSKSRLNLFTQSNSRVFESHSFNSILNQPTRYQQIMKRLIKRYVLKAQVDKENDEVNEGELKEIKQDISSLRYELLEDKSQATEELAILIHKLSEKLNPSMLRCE
T1 sequence (Q13586 23-685 partner limits assumed): as the sequence (Q13586 23-685 partner limits assumed) above
T1 sequence (Q96D31 whole entry): as the sequence (Q96D31 whole entry) above
Transient receptor potential cation channel subfamily M member 8 (Homo sapiens), sequence (Q7Z2W7 whole entry, looked up): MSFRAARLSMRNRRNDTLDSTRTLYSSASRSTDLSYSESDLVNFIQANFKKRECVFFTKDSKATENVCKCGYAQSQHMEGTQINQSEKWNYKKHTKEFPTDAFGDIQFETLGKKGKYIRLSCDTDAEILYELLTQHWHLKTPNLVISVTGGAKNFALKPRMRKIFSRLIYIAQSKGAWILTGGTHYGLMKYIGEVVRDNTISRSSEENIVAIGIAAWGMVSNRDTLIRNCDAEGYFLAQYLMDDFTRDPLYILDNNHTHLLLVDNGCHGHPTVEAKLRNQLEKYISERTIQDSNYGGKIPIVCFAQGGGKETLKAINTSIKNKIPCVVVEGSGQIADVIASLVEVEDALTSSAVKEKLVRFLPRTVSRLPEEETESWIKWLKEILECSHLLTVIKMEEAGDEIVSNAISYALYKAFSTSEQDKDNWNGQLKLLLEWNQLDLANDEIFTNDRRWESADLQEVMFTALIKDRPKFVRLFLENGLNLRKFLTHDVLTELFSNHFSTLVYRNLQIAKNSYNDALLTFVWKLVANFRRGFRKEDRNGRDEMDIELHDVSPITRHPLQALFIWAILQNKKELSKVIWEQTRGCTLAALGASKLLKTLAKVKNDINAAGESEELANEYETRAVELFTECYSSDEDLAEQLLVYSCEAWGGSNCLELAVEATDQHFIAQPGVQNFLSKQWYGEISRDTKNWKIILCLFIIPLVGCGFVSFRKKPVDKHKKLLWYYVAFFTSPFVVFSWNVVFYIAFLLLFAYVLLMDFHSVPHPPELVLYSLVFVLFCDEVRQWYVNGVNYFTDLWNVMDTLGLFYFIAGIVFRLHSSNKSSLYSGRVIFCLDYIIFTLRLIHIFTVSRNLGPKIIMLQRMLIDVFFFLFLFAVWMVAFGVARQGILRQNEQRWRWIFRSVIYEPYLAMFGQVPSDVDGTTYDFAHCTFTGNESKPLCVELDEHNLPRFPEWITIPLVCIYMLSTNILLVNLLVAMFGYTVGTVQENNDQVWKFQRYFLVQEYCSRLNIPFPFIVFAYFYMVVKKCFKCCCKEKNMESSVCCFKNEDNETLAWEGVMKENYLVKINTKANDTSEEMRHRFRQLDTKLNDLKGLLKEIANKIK
Transient receptor potential cation channel subfamily V member 1 (Homo sapiens), sequence (Q8NER1 whole entry): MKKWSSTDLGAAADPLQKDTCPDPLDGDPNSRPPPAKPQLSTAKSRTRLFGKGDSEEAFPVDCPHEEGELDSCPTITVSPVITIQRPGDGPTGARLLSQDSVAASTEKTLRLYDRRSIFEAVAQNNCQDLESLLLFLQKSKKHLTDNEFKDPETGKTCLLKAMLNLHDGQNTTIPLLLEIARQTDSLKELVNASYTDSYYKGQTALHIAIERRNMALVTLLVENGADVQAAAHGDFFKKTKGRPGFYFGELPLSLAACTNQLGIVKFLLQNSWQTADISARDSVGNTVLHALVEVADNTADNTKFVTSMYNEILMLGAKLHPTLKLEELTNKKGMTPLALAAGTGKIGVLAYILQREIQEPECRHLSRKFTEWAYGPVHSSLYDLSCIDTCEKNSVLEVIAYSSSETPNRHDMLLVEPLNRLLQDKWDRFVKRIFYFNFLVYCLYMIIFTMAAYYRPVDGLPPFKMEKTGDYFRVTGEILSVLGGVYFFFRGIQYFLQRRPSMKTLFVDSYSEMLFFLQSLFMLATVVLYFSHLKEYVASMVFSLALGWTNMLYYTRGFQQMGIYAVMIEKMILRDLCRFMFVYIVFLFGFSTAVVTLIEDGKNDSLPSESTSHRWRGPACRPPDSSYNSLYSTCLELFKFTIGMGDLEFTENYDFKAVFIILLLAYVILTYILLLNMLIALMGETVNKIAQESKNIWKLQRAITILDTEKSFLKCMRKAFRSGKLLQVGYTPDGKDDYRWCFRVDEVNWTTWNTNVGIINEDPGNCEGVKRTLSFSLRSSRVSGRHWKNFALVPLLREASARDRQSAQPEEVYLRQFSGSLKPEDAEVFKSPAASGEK

## CCOC(=O)c1cnn(-c2ccc(-c3cn(-c4ccc(Cl)cc4)nn3)cc2)c1C(F)(F)F
Jurkat [1]
  Activity: Active
[2]
  Activity: Active
[3]
  inhibition: inactive
[4]
  Activity: 142%
[5]
  inhibition: inactive
[6]
  Activity: inactive
Homo sapiens
  Activity: Active
Jurkat [7]
  Activity: 197%
[8]
  Activity: inactive
[9]
  Activity: Active
Jurkat [10]
  Activity: inactive
[11]
  Activity: inactive
Jurkat [12]
  Activity: Active
[13]
  Activity: Active
[14]
  Activity: 153%
[15]
  inhibition: inactive
[16]
  Activity: Active
[17]
  inhibition: inactive
[18]
  Activity: Active
Jurkat [19]
  Activity: Active
[20]
  Activity: Active
[21]
  Activity: Active

## CCOC(=O)c1cnn(-c2ccc(-n3cc(-c4cccc(C(=O)O)c4)nn3)cc2)c1C(F)(F)F
[22]
  viability at 10 µM: 84%
[3]
  inhibition: inactive
[4]
  Activity: 12.8%
[23]
  residual activity: < 100%
[24]
  IC50: 600 nM
[5]
  inhibition: Active
Jurkat [7]
  Activity: 12.8%
[25]
  inhibition: 40%
[14]
  Activity: 54.7%
[15]
  inhibition: inactive
[26]
  Drug metabolism: Metabolite_Notdetected
[17]
  inhibition: inactive
Jurkat [27]
  residual activity: < 100%
[28]
  IC50: 4900 nM
[29]
  residual activity: < 100%
[30]
  remaining at 0.5 h, 50 µM: 0%
[31]
  IC50: 600 nM

Reference: ChEMBL document CHEMBL4152384, “Pyrtriazoles, a Novel Class of Store-Operated Calcium Entry Modulators: Discovery, Biological Profiling, and in Vivo Proof-of-Concept Efficacy in Acute Pancreatitis” (J Med Chem, 2018)
